NTR1 agonist: agonists of human NTR1, primary screen, imaging, U2OS cells, beta-arrestin-GFP, high content. NTR1-U2OS beta-arrestin-GFP spot imaging, agonist mode. AID 493036, 2011. 330,000 compounds, 0.17% hits. Neurotensin receptor type 1 (Homo sapiens), P30989. activation, % at 20 µM;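 active = activation at or above 40% of the spot to cytoplasm intensity ratio, with at least 20 cells analyzed; inconclusive = wells under 20 cells, flagged as cytotoxic or low count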;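 note: 0% = DMSO without peptide and 100% = 100 nM NTR1 peptide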
GRK2 aptamer HTS: compounds blocking aptamer binding on GRK2 – biochemical, human GRK2, bead flow cytometry, HTS, primary screen; Beta-adrenergic receptor kinase 1 (Homo sapiens), P25098; FAM-aptamer displacement from GRK2; 330,000 compounds, 0.59% hits; AID 488847, 2010; inhibition of aptamer binding, % at 10 µM;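 active = inhibition of aptamer binding above 40%, roughly 3 SD of noise, on plates passing a quality check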;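 note: median bead fluorescence of bound FAM aptamer so fluorescent compounds give negative values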
Arrestin-AP2 inh: inhibitors of beta-arrestin/AP2 binding, primary screen, biochemical, GPCR trafficking, flow cytometry; beta-arrestin 1 C-terminal peptide binding to AP2 beta2-adaptin appendage (human); inhibition, % at 10 µM; AID 504490, 2011; 340,000 compounds, 0.31% hits; FITC-arrestin peptide / GST-AP2 beads; AP2 beta2 appendage carries R879A mutation;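 active = inhibition above a set limit, near 3 SD of compounds lacking own fluorescence, cut at about 54% in these data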;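 note: plate controls were DMSO wells for no effect and 5 µM unlabelled arrestin peptide for full effect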
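Measured by: flow cytometry, FL1 (488/535 nm); Material: AP2 appendage R879A on GSH beads; Evaluation: percent response; Timing: pre-incubation 12 min, peptide binding 1 h, room temperature; Also added: 50 nM FITC-arrestin peptide; Medium: PBS with 0.05% Tween 20 and 0.1% BSA.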
B2AR ag: beta2AR agonists driving receptor internalization, primary screen, cell-based, FAP fluorogen, flow cytometry; Beta-2 adrenergic receptor (Homo sapiens), P07550; 340,000 compounds, 0.43% hits; response, % (no concentration beside the values); Am2.2-beta2AR cells;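 active = response above a set limit, near 3 SD of response in nonfluorescent compounds, cut at about 42% in these data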
Target sequence (P07550 whole entry, looked up): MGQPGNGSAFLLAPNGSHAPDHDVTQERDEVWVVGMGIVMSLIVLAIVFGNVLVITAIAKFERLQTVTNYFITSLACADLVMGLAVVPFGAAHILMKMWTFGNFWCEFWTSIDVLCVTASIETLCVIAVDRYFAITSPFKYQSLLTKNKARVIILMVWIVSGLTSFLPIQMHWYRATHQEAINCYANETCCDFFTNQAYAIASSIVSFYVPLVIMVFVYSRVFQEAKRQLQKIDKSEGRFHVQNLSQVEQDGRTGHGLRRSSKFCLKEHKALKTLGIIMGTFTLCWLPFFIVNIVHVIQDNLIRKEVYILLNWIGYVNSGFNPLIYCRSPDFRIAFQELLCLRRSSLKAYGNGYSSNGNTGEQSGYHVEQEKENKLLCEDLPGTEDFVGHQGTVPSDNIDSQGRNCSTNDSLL
Hep lipid drop: inhibitors of hepatocyte lipid droplet formation, primary screen, imaging, high-throughput imaging, BODIPY stain; 240,000 compounds, 0.4% hits; AML12 mouse hepatocytes, oleate lipid droplets; inhibition, % at 6.5 µM;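 active = lipid droplet intensity inhibited by at least 50%, with more than 500 cells counted; inconclusive = wells with under 300 cells, treated as cytotoxic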
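Assay system: AML12 mouse liver cells | Compound dosing: One dose, 6.5 µM compound | Read-out basis: Droplet intensity reduction, % inhibition | Measured by: Fluorescence imaging, 20x objective, two fields per well | Schedule: Overnight treatment with compound plus oleate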
TAG inh: inhibitors of triacylglycerol accumulation, primary screen, cell-based, uHTS, fluorescence, H9c2; 230,000 compounds, 0.66% hits; H9c2 cells, Nile Red lipid (TAG) fluorescence; cells loaded with 200 µM oleic acid; inhibition, % at 12.5 µM; AID 651582, 2012;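 active = pattern-corrected inhibition of lipid staining of at least 50% with the nuclear-stain viability signal not falling by more than 50%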;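 note: 0% = DMSO wells and 100% = triacsin C control wells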
* hit, by the source's call; ? = inconclusive; . = no result given; ! = not confirmed by another sample. Compounds with a hit are over-represented: about 2% of the library has one in this group of screens.

SMILES	NTR1 agonist	GRK2 aptamer HTS	Arrestin-AP2 inh	B2AR ag	Hep lipid drop	TAG inh
C=CCOC(=O)C1=C(C)NC(SCC(=O)NC(=O)OCC)=C(C#N)C1c1cccnc1 (configuration not stated)	1	0	16	57*!	.	8
CC1CCCN(C2=C(NS(=O)(=O)c3ccc(Cl)cc3)C(=O)c3ccccc3C2=O)C1 (configuration not stated)	1	1	26	3	57*	48
CCC(Oc1ccccc1OC)C(=O)N1CC(=O)Nc2ccccc21 (configuration not stated)	1	0	4	-7	-4	.
C=CCC[C@H](Cc1ccc(F)cc1)C(=O)OC[C@@H](NC(=O)[C@H](CC=C)CC(=O)NCCO)c1ccccc1	3	33	-9	-2	.	15
CCOC(=O)c1ccc(NC(=O)c2nc(S(=O)(=O)Cc3ccccc3)ncc2Cl)cc1	0	0	27	15	0	.
COc1cccc(CN2CCSCC2)c1OC	2	0	4	7	-2	-31
CCOc1cc(/C=C/c2nc3cc(C)c(C)cc3s2)ccc1OCC(=O)N1CCOCC1	4	0	-7	-8	-1	.
CN(CC(=O)N1CCN(c2cccc(Cl)c2)CC1)S(=O)(=O)c1cnc[nH]1	0	5	4	-10	.	.
CCC(=O)NC(=S)Nc1cccc(Cl)c1N1CCCCC1	50*	0	30	7	.	.
Cc1cc(C(=O)NC2CCCN(Cc3ccc(Cl)cc3)C2)n(C)n1 (configuration not stated)	2	0	6	7	4	.
COc1cc(/C=C2\COC/C(=C\c3cc(OC)c(OC)c(OC)c3)C2=O)cc(OC)c1OC	.	.	10	43*	-219	79
Cc1cccc(-n2c(SCC(=O)O)nc3sc4c(c3c2=O)CCC4)c1	-1	0	38	-7	-9	7
Cc1cccc(N(Cc2ccccc2)C(=O)CCl)c1	.	.	10	10	-12	68*
Cc1ccc(NS(=O)(=O)c2c(C(=O)N3CCCCCC3)c(C)n(C)c2C)cc1C	0	2	-3	4	-59	.
COCCNC(=O)/C(C#N)=C/c1cc(Br)c(O)c(OC)c1	3	43*	-13	3	-9	9
COc1cc(NC(=S)NCCCO)c(OC)cc1Cl	0	42*	-1	4	23	3
Cc1cc(C)cc(OCC(=O)N/N=C/c2ccncc2)c1	0	55*	20	-5	-1	-4
CCCCCN(C(=O)CCC(=O)OC(C)C(=O)c1ccc(CC)cc1)c1c(N)n(CCCC)c(=O)[nH]c1=O (configuration not stated)	.	.	-5	1	.	4
CCN(CC)CCNC(=O)c1c(C)n(-c2ccccc2)c2cc(Br)c(OC)cc12	2	0	22	23	.	69*
CCN1C(=O)[C@@H]2[C@@H](c3ccc(SC4CCCCC4)c(OC)c3)N3CCCC[C@@]3(C(=O)OC)[C@@H]2C1=O	2	0	18	13	.	-4
O=C(N1CCN(c2ccccn2)CC1)N1c2ccccc2Sc2ccccc21	6	1	-5	14	-117	58*
CC(=O)Nc1ccc(NC(=O)c2ccco2)cc1	-1	6	-5	0	-1	.
O=C(CSc1nc2ccccc2nc1N1CCCCC1)Nc1ccc(F)cc1	0	0	2	-7	7	1
CC(=NNC(=S)N1CC2CCC(CC2)C1)c1cccc(C)n1	.	.	7	-5	.	53*
COCCCN1C(=O)C(=O)/C(=C(/O)c2ccc(S(=O)(=O)N3CCCCC3)cc2)C1c1ccc(O)c(OC)c1 (configuration not stated)	-1	0	-8	4	-1	.
SMILES	NTR1 agonist	GRK2 aptamer HTS	Arrestin-AP2 inh	B2AR ag	Hep lipid drop	TAG inh
COc1cccc(/C=N/Nc2cc(N3CCOCC3)ncn2)c1O	0	0	-1	2	1	71*
O=C(COC(=O)c1ccc(O)cc1)c1ccc2c(c1)OCCO2	1	.	-2	4	.	-16
O=C(COc1ccc2c3c(c(=O)oc2c1)CCC3)Nc1ccccn1	-1	2	39	61*	17	.
Cc1ccccc1/C=N/Nc1ccnc2cc(Cl)ccc12	.	0	20	48*	3	.
Cc1nn(-c2ccc(C(=O)NCC(c3ccco3)N3CCCC3)cc2)c(C)c1Cl (configuration not stated)	0	0	-1	-1	.	-20
Cc1ccc(-c2nnc3n2N=C(c2ccc(Br)cc2)CS3)cc1	10	0	3	-35	.	.
COc1cc(/C(C)=N/Nc2ccc(C(=O)O)cc2)cc(OC)c1OC	-1	71*	6	-8	12	.
O=C(OC1CCCCC1)c1ccc2c(c1)C1C=CCC1C(C(=O)O)N2 (configuration not stated)	.	.	.	.	-3	.
COc1ccccc1C(=O)NC(=O)COC(=O)c1ccc(Br)o1	0	.	-18	2	.	-5
CCN(CC)CCC(c1ccc(N(C)C)cc1)c1c(OC)cc(OC)c2ccc(=O)oc12 (configuration not stated)	-4	3	2	0	-2	24
CCN(CC)CCC(=O)N1C/C(=C/c2ccccc2)C(=O)/C(=C\c2ccccc2)C1	.	.	4	17	.	50*
CC(/C=C/C=C/c1ccccc1)=N/NC(=O)CNc1ccccc1C	1	55*	-2	-3	-102	.
Cc1ccnc(NS(=O)(=O)c2cc(-c3cc(C)no3)ccc2C(C)C)c1	0	0	-5	-2	8	.
Cc1c(CCCl)c(Cl)n2c(nc3ccccc32)c1C#N	.	.	4	57*	.	109
NC(N)=N/N=C/c1ccc(OCc2ccc(Cl)cc2)cc1	20	0	17	58*	.	.
CC(C)c1ccc(OCc2ccc(C(=O)N3CCCC3)o2)cc1	9	0	27	2	8	.
COc1ccc(NC(=O)CN2C(=O)S/C(=C/c3cccn3-c3ccc(C(=O)O)cc3)C2=O)cc1	0	49*	11	0	4	5
C#CCOCCOCCOCCNc1nc(N2CCN(C(=O)CCCCCCCCCCNC(=O)[C@@H](CCSC)n3cc(CCO)nn3)CC2)nc(N2CCN(C(=O)CCCCCCCCCCNC(=O)[C@H](CCCN=C(N)N)n3cc(C[C@@H](C)CC)nn3)CC2)n1	8	0	-2	58*	.	-6
COc1ccccc1CNC(=O)C1CCN(S(=O)(=O)c2ccc3c(c2)CC(C)N3C(C)=O)CC1 (configuration not stated)	2	3	21	-9	-7	.
Cc1ccc(NC(=O)c2cc(NC(=O)c3ccco3)ccc2N2CCOCC2)cc1	0	0	25	-6	-3	-4
O=C1C=C(c2c(O)ccc3ccccc23)c2ccccc2C1=O	.	.	25	76*	.	25

From PubChem
